Source: ChEMBL document CHEMBL1125062, “Structure-activity relationships for the carboxy-terminus truncated analogues of angiotension II, a new class of angiotensin II antagonists” (J Med Chem, 1990)
Where a SMILES comes first, the peptide text is derived from it. [ ]: non-standard residue; d: D form. Sar = CNCC(=O)O

Assays:
Oryctolagus cuniculus = organism: Oryctolagus cuniculus; assay: In vitro myotropic property on the isolated rabbit aorta, expressed as pA2; format: functional; conditions: read-out: pA2 (converted)
Procedure, shortened: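 Aortic rings from male New Zealand white rabbits (2-2.5 kg) equilibrated 1 h, then set at ~1 g passive tension. Paired rings were used: one received cumulative AII, the other AII with the peptide added 5 min before. AII was given at 30-min intervals with Krebs washes. Responses were taken as % of control maximal contraction, and pA2 was derived by Schild analysis.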

Rattus norvegicus [1] = assay: Drinking water response evaluated in conscious rat at a dose of 500 pmol icv; format: functional
Procedure, shortened: (§1)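 Conscious Sprague–Dawley rats given AII 100 pmol icv to induce water drinking. Test peptide was given icv at 500 or 2500 pmol, and the drinking response was recorded.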

Rattus norvegicus [2] = assay: Variation of MAP induced bolus injection of 60 ug/kg of compound during infusion in rat reported as % of control (100) at a dose of 10 ug/kg; format: functional
Procedure, shortened: (§2)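 Same ganglion-blocked, Inactin-anaesthetized rat preparation, with MAP recorded via femoral artery catheter. Antagonist was infused iv for 20 min at 10, 30, 60 or 100 µg/kg per min before AII 30 ng/kg iv bolus challenge. After infusion stopped, AII was repeated at 5-10-min intervals for 1 h. The pressor response was expressed as % of control at 5-60 min, mean ± SEM, n = 2-6.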

Rattus norvegicus [3] = assay: In vivo activity to antagonize the effect of bolus injection of compound at 30 ug/kg in rat; format: functional; conditions: in the assay text read “angiotensin II at 30 ng/kg” for “compound at 30 ug/kg”
Procedure, shortened: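 Male Sprague-Dawley rats (240-400 g) under Inactin (100 mg/kg ip), ganglion-blocked with mecamylamine 3 mg/kg iv and atropine ip. AII 30 ng/kg iv bolus was given four times at 10-min intervals as baseline. Peptide was infused iv for 20 min, then AII was rechallenged. Endpoint was the smallest infusion dose (µg/kg per min) fully blocking the bolus, with time to ~50% recovery after infusion stopped.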

Rattus norvegicus [4] = assay: Drinking water response evaluated in conscious rat at a dose of 2500 pmol icv; format: functional; procedure, shortened: as §1
Rattus norvegicus [5] = assay: Percentage of pressor response to antagonize the effect of bolus injection of compound at a dose of 30 ug/kg/min in rat; format: functional
Rattus norvegicus [6] = assay: Percentage of pressor response to antagonize the effect of bolus injection of compound at a dose of 30 ug/kg per min in rat; format: functional
Rattus norvegicus [7] = organism: Rattus norvegicus; assay: In vitro myotropic property in rat isolated uterus, expressed as pA2; format: functional; conditions: read-out: pA2 (converted)
Rattus norvegicus [8] = assay: In vivo activity to antagonize the effect of bolus injection of angiotensin II at 30 ng/kg in rat
Rattus norvegicus [9] = assay: Variation in mean arterial pressure after 10 min of antagonist infusion at a dose of 10 ug/kg
Rattus norvegicus [10] = assay: Variation in mean arterial pressure after 5 min of antagonist infusion at a dose of 10 ug/kg
Rattus norvegicus [11] = assay: Variation in mean arterial pressure after 40 min of antagonist infusion at a dose of 10 ug/kg
Rattus norvegicus [12] = assay: Variation in mean arterial pressure after 20 min of antagonist infusion at a dose of 10 ug/kg
Rattus norvegicus [13] = assay: Variation in mean arterial pressure after 60 min of antagonist infusion at a dose of 10 ug/kg
Rattus norvegicus [14] = assay: Variation of MAP induced bolus injection of 100 ug/kg of compound during infusion in rat reported as % of control (100) at a dose of 10 ug/kg; format: functional; procedure, shortened: as §2
Rattus norvegicus [15] = organism: Rattus norvegicus; assay: In vitro myotropic property in rat stomach, expressed as pA2; format: functional; conditions: read-out: pA2 (converted)
Rattus norvegicus [16] = assay: Variation of MAP induced bolus injection of 30 ng/kg of compound during infusion in rat reported as % of control (100) at a dose of 30 ug/kg; format: functional; conditions: in the assay text read “10 ug/kg” for “30 ug/kg”; procedure, shortened: as §2
Rattus norvegicus [17] = assay: Variation in mean arterial pressure after 40 min of antagonist infusion at a dose of 30 ug/kg
Rattus norvegicus [18] = assay: In vivo activity to antagonize the effect of bolus injection of angiotensin II at 30 ng/kg in rat; remark: listed apart in the source
Rattus norvegicus [19] = assay: Variation in mean arterial pressure after 20 min of antagonist infusion at a dose of 10 ug/kg; remark: listed apart in the source
Rattus norvegicus [20] = assay: Variation in mean arterial pressure after 5 min of antagonist infusion at a dose of 10 ug/kg; remark: listed apart in the source
Rattus norvegicus [21] = assay: Variation in mean arterial pressure after 60 min of antagonist infusion at a dose of 10 ug/kg; remark: listed apart in the source
Rattus norvegicus [22] = assay: Variation in mean arterial pressure after 40 min of antagonist infusion at a dose of 10 ug/kg; remark: listed apart in the source
Rattus norvegicus [23] = assay: Variation in mean arterial pressure after 10 min of antagonist infusion at a dose of 10 ug/kg; remark: listed apart in the source

In the case of CC[C@H](C)[C@H](NC(=O)[C@H](Cc1ccc(O)cc1)NC(=O)[C@@H](NC(=O)[C@H](CCCN=C(N)N)NC(=O)CNC)C(C)C)C(=O)N[C@@H](Cc1c[nH]cn1)C(=O)N(C)C (H-[Sar]RVYIH-NMe2) [listing 1 of 2 here], the Kb (Oryctolagus cuniculus) is reported as 0.0891 µM.

In the case of CC[C@H](C)[C@H](NC(=O)[C@H](Cc1ccc(O)cc1)NC(=O)[C@@H](NC(=O)[C@H](CCCN=C(N)N)NC(=O)CNC)C(C)C)C(=O)N[C@@H](Cc1c[nH]cn1)C(=O)N1CCC[C@H]1C(N)=O [listing 1 of 2 here], the Kb (Oryctolagus cuniculus) is reported as 0.0251 µM.

In the case of CC[C@H](C)[C@H](NC(=O)[C@H](Cc1ccc(O)cc1)NC(=O)[C@@H](NC(=O)[C@H](CCCN=C(N)N)NC(=O)CNC)C(C)C)C(=O)N[C@@H](Cc1c[nH]cn1)C(=O)N1CCC[C@H]1C(N)=O [listing 2 of 2 here], the Water intake (Rattus norvegicus [1]) is reported as 10 ml 20min-1, the Control (Rattus norvegicus [2]) is reported as 6% and the Antagonist activity (Rattus norvegicus [3]) is reported as 60 µg/min/kg. The Water intake (Rattus norvegicus [4]) was 10.8 ml 20min-1 and the Agonist activity (Rattus norvegicus [5]) was 60%.

Compound CC[C@H](C)[C@H](NC(=O)[C@H](Cc1ccc(O)cc1)NC(=O)[C@@H](NC(=O)[C@H](CCCN=C(N)N)NC(=O)CNC)C(C)C)C(=O)N[C@@H](Cc1c[nH]cn1)C(=O)N1CCC[C@H]1C(=O)O [listing 1 of 2 here] has a Kb (Oryctolagus cuniculus) of 0.0316 µM.

CC[C@H](C)[C@H](NC(=O)[C@H](Cc1ccc(OC)cc1)NC(=O)[C@@H](NC(=O)[C@H](CCCN=C(N)N)NC(=O)CNC)C(C)C)C(=O)N[C@@H](Cc1c[nH]cn1)C(=O)N1CCC[C@H]1C(=O)N[C@@H](Cc1ccccc1)C(=O)O showed a Water intake (Rattus norvegicus [1]) of 3.1 ml 20min-1, an Agonist activity (Rattus norvegicus [6]) of 60% and a Kb (Rattus norvegicus [7]) of 0.0251 µM. It also gave an Antagonist activity (Rattus norvegicus [8]) of 30 µg/min/kg.

CC[C@H](C)[C@H](NC(=O)[C@H](Cc1ccc(OC)cc1)NC(=O)[C@@H](NC(=O)[C@H](CCCN=C(N)N)NC(=O)CNC)C(C)C)C(=O)N[C@@H](Cc1c[nH]cn1)C(=O)N1CCC[C@H]1C(N)=O [listing 1 of 2 here] was tested, and the Kb (Oryctolagus cuniculus) was 0.02 µM.

With CC[C@H](C)[C@H](NC(=O)[C@H](Cc1ccc(O)cc1)NC(=O)[C@@H](NC(=O)[C@H](CCCN=C(N)N)NC(=O)CNC)C(C)C)C(=O)N[C@@H](Cc1c[nH]cn1)C(=O)N(C)CC(N)=O (H-[Sar]RVYIH[Sar]-NH2) the Kb (Oryctolagus cuniculus) was > 1 µM.

CC[C@H](C)[C@H](NC(=O)[C@H](Cc1ccc(OC)cc1)NC(=O)[C@@H](NC(=O)[C@H](CCCN=C(N)N)NC(=O)CNC)C(C)C)C(=O)N[C@@H](Cc1c[nH]cn1)C(=O)N1CCC[C@H]1C(N)=O [listing 2 of 2 here] was tested, and the Pressor response, % of control (Rattus norvegicus [9]) was 86%, the Antagonist activity (Rattus norvegicus [3]) was >100 µg/min/kg and the MAP (Rattus norvegicus [10]) was 70%. It also gave a Pressor response, % of control (Rattus norvegicus [11]) of 91%, an Agonist activity (Rattus norvegicus [5]) of 65% and a Pressor response, % of control (Rattus norvegicus [12]) of 89%. It also gave an MAP (Rattus norvegicus [13]) of 100% and a Control (Rattus norvegicus [14]) of 19%.

CNCC(=O)N[C@@H](CCCN=C(N)N)C(=O)N[C@H](C(=O)N[C@@H](Cc1ccc(O)cc1)C(=O)N[C@H](C(=O)N[C@@H](Cc1c[nH]cn1)C(=O)N1CCC[C@H]1C(=O)N[C@@H](C)C(=O)O)C(C)C)C(C)C [listing 1 of 2 here] gave a Kb (Rattus norvegicus [15]) of 0.00501 µM.

CNCC(=O)N[C@@H](CCCN=C(N)N)C(=O)N[C@H](C(=O)N[C@@H](Cc1ccc(O)cc1)C(=O)N[C@H](C(=O)N[C@@H](Cc1c[nH]cn1)C(=O)N1CCC[C@H]1C(=O)N[C@@H](C)C(=O)O)C(C)C)C(C)C [listing 2 of 2 here] gave a Pressor response, % of control (Rattus norvegicus [9]) of 50%, an Antagonist activity (Rattus norvegicus [3]) of 10 µg/min/kg and an MAP (Rattus norvegicus [10]) of 29%. It also gave a Pressor response, % of control (Rattus norvegicus [11]) of 96%, a Pressor response, % of control (Rattus norvegicus [12]) of 78% and a Control (Rattus norvegicus [16]) of 0%. It also gave an MAP (Rattus norvegicus [13]) of 94%, a Control (Rattus norvegicus [14]; in the assay text read “30 ng/kg of angiotensin II” for “100 ug/kg of compound”) of 0% and a Pressor response, % of control (Rattus norvegicus [17]) of 96%.

In the case of CC[C@H](C)[C@H](NC(=O)[C@H](Cc1ccc(O)cc1)NC(=O)[C@@H](NC(=O)[C@H](CCCN=C(N)N)NC(=O)[C@@H](N)CC(=O)O)C(C)C)C(=O)N[C@@H](Cc1c[nH]cn1)C(=O)N1CCC[C@@H]1C(=O)O, the Antagonist activity (Rattus norvegicus [18]) is reported as >300 µg/min/kg, the Water intake (Rattus norvegicus [1]) is reported as 6.1 ml 20min-1 and the Kb (Oryctolagus cuniculus) is reported as > 1 µM.

In the case of CC[C@H](C)[C@H](NC(=O)[C@H](Cc1ccc(O)cc1)NC(=O)[C@@H](NC(=O)[C@H](CCCN=C(N)N)NC(=O)CNC)C(C)C)C(=O)N[C@@H](Cc1c[nH]cn1)C(N)=O (H-[Sar]RVYIH-NH2), the Kb (Oryctolagus cuniculus) is reported as > 1 µM.

CC[C@H](C)[C@H](NC(=O)[C@H](Cc1ccc(O)cc1)NC(=O)[C@@H](NC(=O)[C@H](CCCN=C(N)N)NC(=O)CNC)C(C)C)C(=O)N[C@@H](Cc1c[nH]cn1)C(=O)N(C)C (H-[Sar]RVYIH-NMe2) [listing 2 of 2 here] showed a Pressor response, % of control (Rattus norvegicus [19]) of 28%, an Antagonist activity (Rattus norvegicus [3]) of 100 µg/min/kg and an Agonist activity (Rattus norvegicus [6]) of 50%. The Pressor response, % of control (Rattus norvegicus [20]) was 10%, the MAP (Rattus norvegicus [21]) was 82% and the Pressor response, % of control (Rattus norvegicus [22]) was 67%. It also gave a Pressor response, % of control (Rattus norvegicus [23]) of 13% and a Control (Rattus norvegicus [14]) of 5%.

For CC[C@H](C)[C@H](NC(=O)[C@H](Cc1ccc(O)cc1)NC(=O)[C@@H](NC(=O)[C@H](CCCN=C(N)N)NC(=O)CNC)C(C)C)C(=O)N[C@@H](Cc1c[nH]cn1)C(=O)N1CCC[C@H]1C(=O)O [listing 2 of 2 here], the Pressor response, % of control (Rattus norvegicus [9]) was 36%, the Antagonist activity (Rattus norvegicus [3]) was >100 µg/min/kg and the Agonist activity (Rattus norvegicus [6]) was 45%. The Control (Rattus norvegicus [14]) was 9%.

In the case of H-DRVYIH-NH2, the Kb (Oryctolagus cuniculus) is reported as > 1 µM.

CC[C@H](C)[C@H](NC(=O)[C@H](Cc1ccc(O)cc1)NC(=O)[C@@H](NC(=O)[C@H](CCCN=C(N)N)NC(=O)[C@@H](N)CC(=O)O)C(C)C)C(=O)N[C@@H](Cc1c[nH]cn1)C(=O)N(C)CC(N)=O (H-DRVYIH[Sar]-NH2) was tested, and the Kb (Oryctolagus cuniculus) was > 1 µM.

CC[C@H](C)[C@H](NC(=O)[C@H](Cc1ccc(O)cc1)NC(=O)[C@@H](NC(=O)[C@H](CCCN=C(N)N)NC(=O)CNC)C(C)C)C(=O)N[C@@H](Cc1c[nH]cn1)C(=O)NCC(N)=O (H-[Sar]RVYIHG-NH2) was tested, and the Kb (Oryctolagus cuniculus) was > 1 µM.
